Published values from different studies.
Each line is one published result; the experiments were not run side by side.

Compound	species	sample	route	dose	notes	Tmax [min]
COC(=O)C(NC(=O)c1cn(CCCCCF)c2ccccc12)C(C)(C)C (centres unmarked)	male Sprague-Dawley rat	plasma	subcutaneous	50 µg/kg	–	42.5
Cl.Cl.O=C(CCN1CCCCC1)c1ccc(-c2ccc(C(=O)CCN3CCCCC3)cc2)cc1	Sprague-Dawley rat	plasma	intravenous	5 mg/kg	–	1.8
O=C(Nc1cccnn1)N1CCN([C@@H]2CCOc3cc(C(F)(F)F)ccc32)CC1	male Sprague-Dawley rat	plasma	oral	1 mg/kg	–	40.2
CN(C)C(=O)Oc1cc(OC(=O)N(C)C)cc(-c2cc3ccc(O)cc3o2)c1	male rat	plasma	oral	5 mg/kg	–	94.8
Cc1ncc(C)n2nc(/C=C/c3nc(N4CCCC4)cc(N4CCOCC4)n3)nc12	male Sprague-Dawley rat	plasma	oral	0.3 mg/kg	–	162
CCCCCCCC(=O)N[C@@H](CCCCN)C(=O)N[C@@H](CCCCN)C(=O)N[C@@H](C)C(=O)N[C@@H](CC(C)C)C(=O)N[C@@H](CCCCN)C(=O)N[C@@H](CC(C)C)C(=O)N[C@@H](C)C(=O)N[C@@H](CCCCN)C(=O)N[C@@H](CCCCN)C(=O)N1CCC[C@H]1C(=O)N[C@@H](CC(C)C)C(=O)N[C@@H](CCCCN)C(=O)N[C@@H](CC(C)C)C(=O)N[C@@H](CC(C)C)C(=O)N[C@@H](CCCCN)C(N)=O	male Sprague-Dawley rat	blood	intravenous	3 mg/kg	infusion	40.2
COc1ccc2c3c1O[C@H]1C[C@@H](OC(=O)c4ccccc4)C=C[C@@]31CCN(C)C2	rat	brain	intravenous	5 mg/kg	–	4.8
CC(C)(C)[C@H](NC(=O)[C@H](CCONC(=N)N)NC(=O)Cc1ccc(CNC(=N)N)cc1)C(=O)N[C@@H](CCONC(=N)N)C(=O)NCc1ccc(C(=N)N)cc1	male Sprague-Dawley rat	plasma	intraperitoneal	2.5 mg/kg	–	30
